Source: ChEMBL document CHEMBL4689842, “EUbOPEN Chemogenomics Library wave 1” (2021)
Several values for one entry are separate records, joined by “and”; a condition that tells them apart may be missing. Equal values may be shown once.

Tested on: U2OS
Experiment: Multiplex assay against U2OS
Format: toxicity, cell-based
Details: human
Summary of the method: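 Live cells carried four stains from seeding: Hoechst33342, BioTracker Green Microtubule Cytoskeleton Dye, MitoTracker Red and Annexin V Alexa Fluor 680. They were imaged on a CQ1 microscope at 37°C and 5% CO2 after compound addition. Using CellPathfinder machine-learning gating, cells were split into Hoechst high-intensity objects or normal cells, normal cells into healthy, pyknosed or fragmented nuclei, and pyknosed cells into mitotic or apoptotic; tubulin, mitochondrial-mass and membrane-permeability phenotypes are per cents of healthy-nucleus cells.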

[1] = 12 h, 1 µM, compound concentration 1 uM, replicate 1
[2] = 12 h, 1 µM, compound concentration 1 uM, replicate 2
[3] = 12 h, 10 µM, compound concentration 10 uM, replicate 1
[4] = 12 h, 10 µM, compound concentration 10 uM, replicate 2
[5] = 24 h, 1 µM, compound concentration 1 uM, replicate 1
[6] = 24 h, 1 µM, compound concentration 1 uM, replicate 2
[7] = 24 h, 10 µM, compound concentration 10 uM, replicate 1
[8] = 24 h, 10 µM, compound concentration 10 uM, replicate 2
[9] = 48 h, 1 µM, compound concentration 1 uM, replicate 1
[10] = 48 h, 1 µM, compound concentration 1 uM, replicate 2
[11] = 48 h, 10 µM, compound concentration 10 uM, replicate 1
[12] = 48 h, 10 µM, compound concentration 10 uM, replicate 2

## CS(=O)(=O)N1CCCC(NC(=O)[C@H](CCC2CCCCC2)NC(=O)c2ccc(CNc3ncnc4c3nnn4-c3ccccc3)cc2)C1 (stereo not given in full) [SR-301]
[1]
  Population Apoptotic (%): 27% and 50% and 35%
  Population Fragmented Nuclei (%): 13% and 7%
  Population Healthy Nuclei (%): 74% and 76% and 79%
  Population Hoechst High Intensity Objects (%): 5% and 4% and 3%
  Population Membrane Permeable-Phenotype (%): 7% and 4% and 3%
  Population Mitochondria Different-Phenotype (%): 11% and 9% and 8%
  Population Mitotic Cells (%): 72% and 50% and 64%
  Population Normal (%): 94% and 95% and 96%
  Population Pyknosed Nuclei (%): 12% and 13%
  Total Cell Count: 200 and 294 and 192
[2]
  Population Apoptotic (%): 25% and 63% and 33%
  Population Fragmented Nuclei (%): 14% and 11%
  Population Healthy Nuclei (%): 81% and 70% and 89%
  Population Hoechst High Intensity Objects (%): 19% and 13%
  Population Membrane Permeable-Phenotype (%): 10% and 2%
  Population Mitochondria Different-Phenotype (%): 20% and 14% and 10%
  Population Mitotic Cells (%): 75% and 36% and 66%
  Population Normal (%): 80% and 86%
  Population Tubulin-Different-Phenotype (%): 21% and 19% and 12%
  Total Cell Count: 135 and 58 and 69
[3]
  Population Apoptotic (%): 81% and 62% and 53%
  Population Fragmented Nuclei (%): 21% and 23% and 11%
  Population Healthy Nuclei (%): 27% and 44% and 78%
  Population Hoechst High Intensity Objects (%): 10% and 5%
  Population Mitochondria Different-Phenotype (%): 39% and 28% and 22%
  Population Mitotic Cells (%): 18% and 37% and 46%
  Population Normal (%): 89% and 94%
  Population Tubulin-Different-Phenotype (%): 39% and 52% and 28%
  Total Cell Count: 202 and 154 and 295
[4]
  Population Apoptotic (%): 80% and 75% and 41%
  Population Fragmented Nuclei (%): 39% and 27%
  Population Healthy Nuclei (%): 20% and 25% and 58%
  Population Hoechst High Intensity Objects (%): 4% and 2%
  Population Membrane Permeable-Phenotype (%): 61% and 54% and 30%
  Population Mitochondria Different-Phenotype (%): 66% and 54% and 34%
  Population Mitotic Cells (%): 20% and 25% and 58%
  Population Normal (%): 95% and 97%
  Population Pyknosed Nuclei (%): 39% and 47% and 20%
  Population Tubulin-Different-Phenotype (%): 55% and 54% and 34%
  Total Cell Count: 89 and 86 and 105
[5]
  Population Apoptotic (%): 47% and 48%
  Population Fragmented Nuclei (%): 10% and 5%
  Population Healthy Nuclei (%): 82% and 75%
  Population Hoechst High Intensity Objects (%): 3% and 0%
  Population Membrane Permeable-Phenotype (%): 5% and 3% and 2%
  Population Mitochondria Different-Phenotype (%): 6% and 8%
  Population Mitotic Cells (%): 52% and 51%
  Population Normal (%): 96% and 99%
  Population Pyknosed Nuclei (%): 14% and 7%
  Total Cell Count: 350 and 199 and 225
[6]
  Population Fragmented Nuclei (%): 12% and 7%
  Population Healthy Nuclei (%): 78% and 80% and 86%
  Population Membrane Permeable-Phenotype (%): 7% and 6%
  Population Mitochondria Different-Phenotype (%): 20% and 10%
  Population Mitotic Cells (%): 87% and 60% and 55%
  Population Normal (%): 80% and 95%
  Population Pyknosed Nuclei (%): 9% and 12% and 6%
  Population Tubulin-Different-Phenotype (%): 13% and 26% and 14%
  Total Cell Count: 148 and 64 and 84
[7]
  Population Apoptotic (%): 96% and 87% and 65%
  Population Healthy Nuclei (%): 25% and 39% and 75%
  Population Mitochondria Different-Phenotype (%): 29% and 16% and 13%
  Population Normal (%): 89% and 92% and 96%
  Population Pyknosed Nuclei (%): 39% and 38% and 13%
  Population Tubulin-Different-Phenotype (%): 37% and 63% and 44%
  Total Cell Count: 235 and 159 and 307
[8]
  Population Apoptotic (%): 91% and 94% and 89%
  Population Fragmented Nuclei (%): 25% and 32% and 19%
  Population Hoechst High Intensity Objects (%): 15% and 21% and 9%
  Population Mitotic Cells (%): 8% and 5% and 10%
  Population Normal (%): 84% and 78% and 90%
  Population Pyknosed Nuclei (%): 49% and 50% and 21%
  Total Cell Count: 98 and 89 and 110
[9]
  Population Apoptotic (%): 58% and 30%
  Population Fragmented Nuclei (%): 3%
  Population Healthy Nuclei (%): 84% and 87%
  Population Hoechst High Intensity Objects (%): 1% and 0%
  Population Membrane Permeable-Phenotype (%): 2% and 1%
  Population Mitochondria Different-Phenotype (%): 9% and 7%
  Population Mitotic Cells (%): 41% and 69% and 74%
  Population Normal (%): 98% and 99%
  Population Pyknosed Nuclei (%): 7%
  Total Cell Count: 208 and 559 and 312
[10]
  Population Apoptotic (%): 38% and 21% and 25%
  Population Fragmented Nuclei (%): 4% and 7% and 9%
  Population Healthy Nuclei (%): 83% and 76%
  Population Membrane Permeable-Phenotype (%): 7% and 3%
  Population Mitochondria Different-Phenotype (%): 13% and 8% and 12%
  Population Mitotic Cells (%): 61% and 78% and 75%
  Population Normal (%): 92% and 96% and 85%
  Population Pyknosed Nuclei (%): 12% and 8% and 13%
  Total Cell Count: 84 and 114 and 231
[11]
  Population Apoptotic (%): 92% and 85% and 62%
  Population Mitochondria Different-Phenotype (%): 17% and 14% and 9%
  Population Normal (%): 89% and 91% and 96%
  Population Tubulin-Different-Phenotype (%): 37% and 75% and 53%
  Total Cell Count: 372 and 170 and 387
[12]
  Population Apoptotic (%): 96% and 100% and 84%
  Population Fragmented Nuclei (%): 23% and 17% and 12%
  Population Healthy Nuclei (%): 38% and 68%
  Population Membrane Permeable-Phenotype (%): 85% and 44%
  Population Mitochondria Different-Phenotype (%): 81% and 74% and 35%
  Population Mitotic Cells (%): 3% and 0% and 15%
  Population Normal (%): 76% and 80% and 92%
  Population Pyknosed Nuclei (%): 38% and 30% and 19%
  Population Tubulin-Different-Phenotype (%): 81% and 82% and 30%
  Total Cell Count: 84 and 107 and 142

## CC[C@@H]1C(=O)N(C)c2cnc(Nc3ccc(C(=O)NC4CCN(C)CC4)cc3OC)nc2N1C1CCCC1 [BI-2536]
[1]
  Population Apoptotic (%): 100%
  Population Fragmented Nuclei (%): 16%
  Population Healthy Nuclei (%): 80%
  Population Hoechst High Intensity Objects (%): 1%
  Population Membrane Permeable-Phenotype (%): 40%
  Population Mitochondria Different-Phenotype (%): 16%
  Population Mitotic Cells (%): 0%
  Population Normal (%): 98%
  Population Pyknosed Nuclei (%): 3%
  Population Tubulin-Different-Phenotype (%): 35%
  Total Cell Count: 142
[2]
  Population Apoptotic (%): 70%
  Population Fragmented Nuclei (%): 10%
  Population Healthy Nuclei (%): 79%
  Population Hoechst High Intensity Objects (%): 8%
  Population Membrane Permeable-Phenotype (%): 33%
  Population Mitochondria Different-Phenotype (%): 24%
  Population Mitotic Cells (%): 30%
  Population Normal (%): 91%
  Population Pyknosed Nuclei (%): 10%
  Population Tubulin-Different-Phenotype (%): 34%
  Total Cell Count: 107
[3]
  Population Apoptotic (%): 76%
  Population Fragmented Nuclei (%): 15%
  Population Healthy Nuclei (%): 76%
  Population Hoechst High Intensity Objects (%): 2%
  Population Membrane Permeable-Phenotype (%): 41%
  Population Mitochondria Different-Phenotype (%): 72%
  Population Mitotic Cells (%): 23%
  Population Normal (%): 97%
  Population Pyknosed Nuclei (%): 8%
  Population Tubulin-Different-Phenotype (%): 99%
  Total Cell Count: 160
[4]
  Population Apoptotic (%): 81%
  Population Fragmented Nuclei (%): 23%
  Population Healthy Nuclei (%): 67%
  Population Hoechst High Intensity Objects (%): 8%
  Population Membrane Permeable-Phenotype (%): 51%
  Population Mitochondria Different-Phenotype (%): 94%
  Population Mitotic Cells (%): 18%
  Population Normal (%): 91%
  Population Pyknosed Nuclei (%): 9%
  Population Tubulin-Different-Phenotype (%): 100%
  Total Cell Count: 123
[5]
  Population Apoptotic (%): 46%
  Population Fragmented Nuclei (%): 17%
  Population Healthy Nuclei (%): 73%
  Population Hoechst High Intensity Objects (%): 2%
  Population Membrane Permeable-Phenotype (%): 20%
  Population Mitochondria Different-Phenotype (%): 29%
  Population Mitotic Cells (%): 53%
  Population Normal (%): 97%
  Population Pyknosed Nuclei (%): 9%
  Population Tubulin-Different-Phenotype (%): 17%
  Total Cell Count: 145
[6]
  Population Apoptotic (%): 55%
  Population Fragmented Nuclei (%): 21%
  Population Healthy Nuclei (%): 69%
  Population Hoechst High Intensity Objects (%): 12%
  Population Membrane Permeable-Phenotype (%): 15%
  Population Mitochondria Different-Phenotype (%): 35%
  Population Mitotic Cells (%): 44%
  Population Normal (%): 87%
  Population Pyknosed Nuclei (%): 8%
  Population Tubulin-Different-Phenotype (%): 10%
  Total Cell Count: 115
[7]
  Population Apoptotic (%): 93%
  Population Fragmented Nuclei (%): 18%
  Population Healthy Nuclei (%): 72%
  Population Hoechst High Intensity Objects (%): 5%
  Population Membrane Permeable-Phenotype (%): 61%
  Population Mitochondria Different-Phenotype (%): 99%
  Population Mitotic Cells (%): 6%
  Population Normal (%): 94%
  Population Pyknosed Nuclei (%): 9%
  Population Tubulin-Different-Phenotype (%): 99%
  Total Cell Count: 180
[8]
  Population Apoptotic (%): 88%
  Population Fragmented Nuclei (%): 22%
  Population Healthy Nuclei (%): 70%
  Population Hoechst High Intensity Objects (%): 10%
  Population Membrane Permeable-Phenotype (%): 84%
  Population Mitochondria Different-Phenotype (%): 100%
  Population Mitotic Cells (%): 11%
  Population Normal (%): 89%
  Population Pyknosed Nuclei (%): 7%
  Population Tubulin-Different-Phenotype (%): 100%
  Total Cell Count: 135
